# S1P1 ag-PAM = S1P1 agonists and agonism potentiators, primary screen, cell-based, primary and confirmation screens, CRE-bla reporter. activation, % at 9.5 µM. S1P1 CRE-bla cells, forskolin, beta-lactamase FRET, potentiator mode; S1P1 agonist co-added at EC20, 2 nM; 100% = saturating reference agonist, 0% = basal. AID 449, 2006. actives 0.57% (n = 56,000);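 active = activation above a cutoff set at the mean activation of all tested compounds plus 3 SD, cut at about 54% in these data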;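 also: forskolin at 4 µM as EC80 and the EC20 agonist is SEW2871; 100% = SEW2871 at its EC100 plus forskolin at EC80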
# 5-HT1A blocker = human 5-HT1a receptor antagonists, primary screen, cell-based, CHO, Ga15 NFAT-bla reporter; CHO 5-HT1a Ga15 NFAT-bla reporter, antagonist mode; inhibition, % at 10 µM; actives 0.68% (n = 62,000); AID 612, 2007;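 active = inhibition above the mean of all tested compounds plus 3 SD, cut at about 43% in these data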;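 also: receptor stimulated by 5-CT agonist at 100 nM near EC80; beta-lactamase reporter measured by ratiometric fluorescence of a cleavable substrate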
# Target sequence (P08908 whole entry, looked up): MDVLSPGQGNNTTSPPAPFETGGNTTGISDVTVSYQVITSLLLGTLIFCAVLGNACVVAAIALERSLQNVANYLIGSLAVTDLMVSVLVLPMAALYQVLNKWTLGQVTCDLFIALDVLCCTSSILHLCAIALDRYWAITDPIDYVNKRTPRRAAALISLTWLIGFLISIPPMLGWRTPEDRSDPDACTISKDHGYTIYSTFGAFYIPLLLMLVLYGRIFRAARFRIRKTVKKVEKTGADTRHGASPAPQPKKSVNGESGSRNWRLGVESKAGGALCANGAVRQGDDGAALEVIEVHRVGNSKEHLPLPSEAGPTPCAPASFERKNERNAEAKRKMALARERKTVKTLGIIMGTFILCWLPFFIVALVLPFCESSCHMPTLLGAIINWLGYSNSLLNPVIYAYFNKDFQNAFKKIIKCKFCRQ
# 5HT1E ag = 5-HT1E receptor agonists, primary screen, cell-based, HTS; 5-hydroxytryptamine receptor 1E (Homo sapiens), P28566; CHO 5-HT1E Ga15 NFAT-bla reporter, FRET; 0% DMSO wells, 100% control agonist wells; activation, % at 6 µM; actives 0.69% (n = 65,000);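 active = activation above a set limit, the screen-wide mean activation plus 3 SD, cut at about 8.5% in these data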;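 also: 100% = positive control agonist at 1 µM giving full maximal response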
# 5HT1E antag = 5-HT1E receptor antagonists, primary screen, cell-based, HTS; 5-hydroxytryptamine receptor 1E (Homo sapiens), P28566; actives 0.99% (n = 65,000); CHO 5-HT1E Ga15 NFAT-bla reporter, FRET, antagonist; inhibition, % at 6 µM; AID 571, 2007;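 active = inhibition above a set limit, the mean inhibition across every tested compound plus 3 SD, cut at about 29% in these data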;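 also: signal is the 460 over 535 nm emission ratio of beta-lactamase substrate; 0% = agonist plus DMSO wells and 100% = wells without agonist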
# 5HT1a ag = human 5-HT1a receptor agonists, primary screen, cell-based, CHO, Ga15 NFAT-bla reporter | CHO 5-HT1a Ga15 NFAT-bla reporter, FRET ratio; 0% basal, 100% maximal reference agonist | activation, % at 10 µM | actives 0.56% (n = 65,000) | AID 567, 2006;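 active = activation above the screen-wide mean activation plus 3 SD, cut at about 19% in these data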;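 also: 0% = DMSO wells and 100% = 5-CT at EC100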
# S1P3 agonist = human S1P3 receptor agonists, primary screen, cell-based, primary and confirmation, NFAT-BLA reporter; Sphingosine 1-phosphate receptor 3 (Homo sapiens), Q99500; S1P3 NFAT-BLA reporter cells, agonism, FRET ratio; relative to 1 µM S1P, basal subtracted; activation, % at 4.5 µM; actives 0.1% (n = 60,000);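 active = activation above the screen-wide mean plus 3 SD, cut at about 4.5% in these data, passing the limit was not always enough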
#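 material = human S1P3 NFAT-BLA reporter CHO cells | schedule = 4 h compound at 37 °C, 2 h substrate at RT | measured by = fluorescent BLA substrate, ex 405 nm, em 460/535 nm ratio | controls = 1 µM S1P reference | replication = primary once, confirmation triplicate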
# Numbers without * were called inactive; · = no result given. An excerpt weighted towards active compounds, which were near 3% of everything screened.
SMILES,S1P1 ag-PAM,5-HT1A blocker,5HT1E ag,5HT1E antag,5HT1a ag,S1P3 agonist
O=C(Cc1ccc(-n2cccc2)cc1)NCc1cccs1,6,36,0,51*,-3,-2
CCOc1ccccc1NC(=O)CN(c1ccc(OC)cc1)S(=O)(=O)c1c(C)noc1C,-1,35,0,68*,-1,-1
CCC(C)(C(=O)NC1CCCCC1)N(Cc1ccco1)C(=O)c1ccc2c(c1)OCO2 (centres undefined),3,44*,-1,-6,-1,-1
CCOC(=O)c1ccc2nc(NC(=O)c3cccs3)sc2c1,·,3,0,-6,-2,·
Cc1cc(NC(=O)C2CCCC2)nc2c1c(=O)oc1ccccc12,·,-20,-1,-2,4,·
O=C(CSc1ncnc2c1oc1ccccc12)N1CCCc2ccccc21,65*,-15,0,4,4,0
CCn1nnc(-c2ccccc2NS(=O)(=O)c2ccc(C(=O)OC)cc2)n1,51,21,-2,34*,-4,-1
O=C(c1ccc2c(c1)OCCCO2)c1cccs1,4,-1,1,-2,0,-1
N=c1n(CCN2CCCCC2)c2ccccc2n1CC(O)c1cccc(Br)c1 (centres undefined),-1,54*,0,-1,-5,-1
CCOCCCNCC(=O)N1CCN(S(=O)(=O)c2ccc(C)cc2)CC1,6,2,0,6,-3,-1
Cn1c(=O)c2c(nc(Oc3ccc4c(c3)OCO4)n2Cc2ccc(Br)cc2)n(C)c1=O,5,·,0,-9,40*,-2
Cn1cnnc1SCC(=O)Nc1ccccc1Sc1ccccc1,7,-10,0,-4,311*,1
c1ccc(Cn2nnc3c(N4CCN(Cc5ccc6c(c5)OCO6)CC4)ncnc32)cc1,20,5,0,5,-1,0
COc1cccc(C(=O)Nc2cc(C)c3c(=O)oc4ccccc4c3n2)c1,-5,-12,-1,2,25*,-1
CCS(=O)(=O)N1CCN(c2cccc(C)c2C)CC1,-14,-22,0,-12,1,0
COc1ccc2c(c1OC)C(=O)NC(C)=C(C(=O)OC(C)(C)C)C2O (centres undefined),-22,7,0,-4,-5,-1
COc1ccc2cc(CN(Cc3cccnc3)S(=O)(=O)c3ccccc3)c(=O)[nH]c2c1,2,-6,0,5,3,0
Cc1cccc(N2CCN(C(=O)CCn3c(=O)[nH]c4ccccc4c3=O)CC2)c1C,8,-18,0,-9,2,0
COC(=O)c1ccc(-c2sc3nc(N4CCOCC4)c4c(c3c2N)CCCC4)o1,-34,·,5,12,25*,1
CC(C)Cc1nnc(NC(=O)CSc2nc(=O)cc(N)n2-c2ccccc2)s1,13,-4,-1,-3,1,0
CCOC(=O)c1c(NC(=O)c2nn(CC)cc2Br)c(C#N)cn1-c1ccccc1,-26,18,0,40*,1,0
C=C1[C@@H](C)C2[C@H](Cc3ccccc3)NC(=O)[C@]23OC(=O)CC[C@H](O)CCC[C@H](C)C/C=C/[C@H]3[C@@H]1O (some centres undefined),-3,·,0,34*,-2,3
OC(COCc1ccccc1)CN1CCN(c2ccccc2F)CC1 (centres undefined),-15,22,1,6,2,-1
COC(=O)c1sc(N2C(=O)C(O)=C(C(=O)c3ccc(C)o3)C2c2ccc(F)cc2)nc1C (centres undefined),-11,5,1,-9,2,1
O=C(c1cc(-c2ccco2)on1)N1CCN(C(c2ccccc2)c2ccccc2)CC1,60*,43*,0,-16,-5,0
SMILES,S1P1 ag-PAM,5-HT1A blocker,5HT1E ag,5HT1E antag,5HT1a ag,S1P3 agonist
CCOC(=O)c1c(NC(=O)CSc2n[nH]c(-c3ccco3)n2)sc(C)c1C,-2,22,0,44*,2,0
O=S(=O)(CCSc1ccccn1)c1nc2ccccc2s1,88*,42,0,8,-3,-1
COc1cccc(OCCn2c(C)c(/C=N/n3cnnc3)c3ccccc32)c1,-14,4,0,43*,-1,0
COc1ccccc1N1CCN(C(=O)C2c3ccccc3Oc3ccccc32)CC1,17,55*,-1,42*,-3,-1
O=C(CN1CCN(c2ccccn2)CC1)N(c1ccccc1)c1ccc2ccccc2c1,·,21,1,4,6,·
COc1cccc(OC)c1OCC(O)CN1CCN(c2ccccc2)CC1 (centres undefined),-18,45*,2,-1,-2,0
COC(=O)c1ccc(OCC2c3cc(OC)c(OC)cc3CCN2C(=O)C2CC2)cc1 (centres undefined),·,23,0,34*,2,·
Cc1ccc(OCCn2c(NC(=O)c3ccco3)nc3ccccc32)cc1,-9,39,1,5,-2,-2
CSCC[C@H](NC(=O)NCc1ccccc1F)C(=O)O,-4,-2,-1,-4,-2,-2
Cn1c(=O)c2c(nc(Oc3ccc4c(c3)OCO4)n2Cc2ccc(F)cc2)n(C)c1=O,-3,·,-1,5,4,-3
CC1(C)CC(=O)C2=C(C1)N(c1cccc(O)c1)C1=C(C2)C(=O)CC(C)(C)C1,8,20,1,30*,0,-1
COc1ccc(CNC(=O)c2cnn3c(C(F)F)cc(C)nc23)cc1OC,-26,11,0,23,0,0
CN1CCN(S(=O)(=O)c2ccc(NC(=O)c3ccc(Br)s3)cc2)CC1,-19,-1,1,7,-3,0
CCOC(=O)N1CCN(C(=O)CSc2nnc(C3COc4ccccc4O3)o2)CC1 (centres undefined),9,-12,0,8,78*,0
C=CCn1c(=O)c2ccccc2n2c(SC(C)C(=O)Nc3nc(-c4ccccc4)cs3)nnc12 (centres undefined),4,0,0,38*,1,-1
CC1(C)CC(=NO)CC(C)(C)N1,-5,-9,1,0,-2,0
Cc1cc(/C=N/n2cnnc2)c(C)n1-c1ccc(OCc2ccc(F)cc2)cc1,142*,21,1,20,-2,-2
Cc1nc(NCc2ccco2)c2c3c(sc2n1)CCC3,-21,54*,0,14,-2,-2
